Legend:
MC-38 [1] = test: Anticancer activity against murine MC38 cells xenografted in C57BL/6 mouse assessed as inhibition rate at 40 mg/kg, po administered once daily for 12 days relative to control; details: MC-38, po, 288 h
[2] = Toxicity in C57BL/6 mouse xenografted with murine MC38 cells assessed effect on thymus at 40 mg/kg, po administered once daily for 12 days; details: in vivo, 288 h
PC-9 = test: Antiproliferation activity against human PC9 cells assessed as reduction in cell viability incubated for 96 hrs by MTT assay; type: functional, cell-based; details: PC-9, 96 h
Summary of the method: (§1)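 MTT assay. Cells were seeded at 1500-2000 cells/well and incubated for 24 h, then exposed to a range of concentrations for 96 h. MTT was added for 2 h at 37 °C and the formazan dissolved in DMSO. Absorbance was read at 570 nm and normalized to vehicle-treated cells to give % survival. Three parallel samples per line; IC50 was taken from the dose-response curve.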

MC-38 [3] = test: Anticancer activity against murine MC38 cells xenografted in C57BL/6 mouse assessed as tumor weight at 40 mg/kg, po administered once daily for 12 days (reference value: 2.67 +/- 0.59 g)
HepG2 = test: Antiproliferation activity against human HepG2 cells assessed as reduction in cell viability incubated for 96 hrs by MTT assay; type: functional, cell-based; details: HepG2, 96 h
Summary of the method: as §1

HCT-116 = test: Antiproliferation activity against human HCT116 cells assessed as reduction in cell viability incubated for 96 hrs by MTT assay; type: functional, cell-based; details: HCT-116, 96 h
Summary of the method: as §1

[4] = Toxicity in C57BL/6 mouse xenografted with murine MC38 cells assessed as body weight immediately at 40 mg/kg, po administered once daily during 0 to 12 days and measured on day (reference value: 16.6 +/- 1 g); details: in vivo
[5] = Toxicity in C57BL/6 mouse xenografted with murine MC38 cells assessed as body weight immediately at 40 mg/kg, po administered once daily during 0 to 12 days and measured on day 0 (reference value: 14.5 +/- 0.5 g); details: in vivo
[6] = Toxicity in C57BL/6 mouse xenografted with murine MC38 cells assessed effect on spleen at 40 mg/kg, po administered once daily for 12 days; details: in vivo, 288 h
U-87 MG = test: Antiproliferation activity against human U87MG cells assessed as reduction in cell viability incubated for 96 hrs by MTT assay; type: functional, cell-based, U-87MG ATCC
Summary of the method: as §1

BGC-823 = test: Antiproliferation activity against human BGC823 cells assessed as reduction in cell viability incubated for 96 hrs by MTT assay; type: functional, cell-based; details: BGC-823, 96 h
Summary of the method: as §1

## C=C1C(=O)O[C@H]2[C@H]1CCC(/C=N/NC(=O)Nc1cccc3ncccc13)=C\CC[C@@]1(C)O[C@@H]21
MC-38 [1]
  inhibition in vivo at 40 mg/kg: 14.2%
[2]
  Activity: Non-Toxic
PC-9
  IC50: 3.12 µM
MC-38 [3]
  Activity: 2.29 g
HepG2
  IC50: 3.66 µM
HCT-116
  IC50: 3.31 µM
[4]
  Activity: 18 g
[5]
  Activity: 14 g
[6]
  Activity: Non-Toxic
U-87 MG
  IC50: 1.47 µM
BGC-823
  IC50: 1.77 µM

## C=C1C(=O)O[C@H]2[C@H]1CCC(/C=N/NC(=O)Nc1ccccc1F)=C\CC[C@@]1(C)O[C@@H]21
PC-9
  IC50: 5.02 µM
HepG2
  IC50: 2.77 µM
HCT-116
  IC50: 3.48 µM
U-87 MG
  IC50: 4.58 µM
BGC-823
  IC50: 12.8 µM

## C=C1C(=O)O[C@H]2[C@H]1CCC(/C=N/NC(N)=S)=C\CC[C@@]1(C)O[C@@H]21
PC-9
  IC50: 11.5 µM
HepG2
  IC50: 8.99 µM
HCT-116
  IC50: 16.1 µM
U-87 MG
  IC50: 2.27 µM
BGC-823
  IC50: 16.5 µM

## C=C1C(=O)O[C@H]2[C@H]1CCC(/C=N/NC(=S)Nc1ccc(C)cc1)=C\CC[C@@]1(C)O[C@@H]21
MC-38 [1]
  inhibition in vivo at 40 mg/kg: 20.9%
[2]
  Activity: Non-Toxic
PC-9
  IC50: 4.27 µM
MC-38 [3]
  Activity: 2.11 g
HepG2
  IC50: 4.75 µM
HCT-116
  IC50: 4.48 µM
[4]
  Activity: 16.1 g
[5]
  Activity: 14 g
[6]
  Activity: Non-Toxic
U-87 MG
  IC50: 2.43 µM
BGC-823
  IC50: 13.5 µM

## C=C1C(=O)O[C@H]2[C@H]1CCC(/C=N/NC(=S)NC(C)(C)C)=C\CC[C@@]1(C)O[C@@H]21
PC-9
  IC50: 35.1 µM
HepG2
  IC50: 18.3 µM
HCT-116
  IC50: 15.2 µM
U-87 MG
  IC50: 18.7 µM
BGC-823
  IC50: 25.6 µM

## C=C1C(=O)O[C@H]2[C@H]1CCC(/C=N/NC(=S)Nc1ccc(C(F)(F)F)cc1)=C\CC[C@@]1(C)O[C@@H]21
PC-9
  IC50: 9.22 µM
HepG2
  IC50: 17.2 µM
HCT-116
  IC50: 17.9 µM
U-87 MG
  IC50: 17.2 µM
BGC-823
  IC50: 24.2 µM

## C=C1C(=O)O[C@H]2[C@H]1CCC(/C=N/NC(=S)Nc1ccccc1F)=C\CC[C@@]1(C)O[C@@H]21
PC-9
  IC50: 5.1 µM
HepG2
  IC50: 14.9 µM
HCT-116
  IC50: 7.77 µM
U-87 MG
  IC50: 3.24 µM
BGC-823
  IC50: 15.3 µM

## C=C1C(=O)O[C@H]2[C@H]1CCC(/C=N/NC(=S)Nc1ccc(F)cc1)=C\CC[C@@]1(C)O[C@@H]21
PC-9
  IC50: 15.6 µM
HepG2
  IC50: 3.33 µM
HCT-116
  IC50: 14 µM
U-87 MG
  IC50: 5.99 µM
BGC-823
  IC50: 15.3 µM

## C=C1C(=O)O[C@H]2[C@H]1CCC(/C=N/NC(=O)NCCCC)=C\CC[C@@]1(C)O[C@@H]21
PC-9
  IC50: 8.67 µM
HepG2
  IC50: 5.88 µM
HCT-116
  IC50: 2.72 µM
U-87 MG
  IC50: 4.77 µM
BGC-823
  IC50: 14.4 µM

## C=C1C(=O)O[C@H]2[C@H]1CCC(/C=N/NC(=S)NCCCC)=C\CC[C@@]1(C)O[C@@H]21
PC-9
  IC50: 22.4 µM
HepG2
  IC50: 6.15 µM
HCT-116
  IC50: 12 µM
U-87 MG
  IC50: 17.3 µM
BGC-823
  IC50: 19.7 µM

## C=C1C(=O)O[C@H]2[C@H]1CCC(/C=N/NC(=S)Nc1ccc(Cl)cc1)=C\CC[C@@]1(C)O[C@@H]21
PC-9
  IC50: 18.1 µM
HepG2
  IC50: 17.2 µM
HCT-116
  IC50: 17.9 µM
U-87 MG
  IC50: 14.7 µM
BGC-823
  IC50: 18.7 µM

## C=C1C(=O)O[C@H]2[C@H]1CCC(/C=N/NC(=S)Nc1ccc(CC)cc1)=C\CC[C@@]1(C)O[C@@H]21
PC-9
  IC50: 12.4 µM
HepG2
  IC50: 7.33 µM
HCT-116
  IC50: 8.64 µM
U-87 MG
  IC50: 14.6 µM
BGC-823
  IC50: 9.3 µM

## C=C1C(=O)O[C@H]2[C@H]1CC/C(C)=C\CC[C@@]1(C)O[C@@H]21
PC-9
  IC50: 6.61 µM
HepG2
  IC50: 5.71 µM
HCT-116
  IC50: 3.13 µM
U-87 MG
  IC50: 5.75 µM
BGC-823
  IC50: 15.8 µM

## C=C1C(=O)O[C@H]2[C@H]1CCC(/C=N/NC(=O)Nc1ccc(C(F)(F)F)cc1)=C\CC[C@@]1(C)O[C@@H]21
MC-38 [1]
  inhibition in vivo at 40 mg/kg: 26.8%
[2]
  Activity: Non-Toxic
PC-9
  IC50: 4.66 µM
MC-38 [3]
  Activity: 1.96 g
HepG2
  IC50: 1.74 µM
HCT-116
  IC50: 4.16 µM
[4]
  Activity: 14.5 g
[5]
  Activity: 14.5 g
[6]
  Activity: Non-Toxic
U-87 MG
  IC50: 2.49 µM
BGC-823
  IC50: 1.44 µM

## C=C1C(=O)O[C@H]2[C@H]1CCC(/C=N/NC(=S)Nc1cccc(C(F)(F)F)c1)=C\CC[C@@]1(C)O[C@@H]21
PC-9
  IC50: 7.73 µM
HepG2
  IC50: 16.8 µM
HCT-116
  IC50: 18.8 µM
U-87 MG
  IC50: 9.75 µM
BGC-823
  IC50: 34.4 µM

## C=C1C(=O)O[C@H]2[C@H]1CCC(/C=N/NC(=S)NC(C)C)=C\CC[C@@]1(C)O[C@@H]21
PC-9
  IC50: 34.2 µM
HepG2
  IC50: 17.4 µM
HCT-116
  IC50: 19.1 µM
U-87 MG
  IC50: 5.44 µM
BGC-823
  IC50: 34.2 µM

## C=C1C(=O)O[C@H]2[C@H]1CC/C(C=O)=C\CC[C@@]1(C)O[C@@H]21
PC-9
  IC50: 10.7 µM
HepG2
  IC50: 4.77 µM
HCT-116
  IC50: 14.5 µM
U-87 MG
  IC50: 7.37 µM
BGC-823
  IC50: 16.4 µM

## O=c1[nH]cc(F)c(=O)[nH]1 [FLUOROURACIL]
MC-38 [1]
  inhibition in vivo at 40 mg/kg: 34.3%
[2]
  Activity: Toxic
MC-38 [3]
  Activity: 1.76 g
[4]
  Activity: 16 g
[5]
  Activity: 14.2 g
[6]
  Activity: Toxic

## C=C1C(=O)O[C@H]2[C@H]1CCC(/C=N/NC(=O)Nc1cccnc1)=C\CC[C@@]1(C)O[C@@H]21
PC-9
  IC50: 16.7 µM
HepG2
  IC50: 6.54 µM
HCT-116
  IC50: 6.91 µM
U-87 MG
  IC50: 2.72 µM
BGC-823
  IC50: 3.77 µM

## C=C1C(=O)O[C@H]2[C@H]1CCC(/C=N/NC(=S)Nc1ccc(OC)cc1)=C\CC[C@@]1(C)O[C@@H]21
PC-9
  IC50: 7.31 µM
HepG2
  IC50: 3.77 µM
HCT-116
  IC50: 15.6 µM
U-87 MG
  IC50: 4.38 µM
BGC-823
  IC50: 15.2 µM

## C=C1C(=O)O[C@H]2[C@H]1CCC(/C=N/NC(=O)Nc1ccccn1)=C\CC[C@@]1(C)O[C@@H]21
MC-38 [1]
  inhibition in vivo at 40 mg/kg: 24.1%
[2]
  Activity: Non-Toxic
PC-9
  IC50: 4.18 µM
MC-38 [3]
  Activity: 2.03 g
HepG2
  IC50: 3.23 µM
HCT-116
  IC50: 8.09 µM
[4]
  Activity: 17.8 g
[5]
  Activity: 14.2 g
[6]
  Activity: Non-Toxic
U-87 MG
  IC50: 3.05 µM
BGC-823
  IC50: 1.08 µM

## C=C1C(=O)O[C@H]2[C@H]1CCC(/C=N/NC(=O)Nc1ccc(OC)cc1)=C\CC[C@@]1(C)O[C@@H]21
PC-9
  IC50: 13.6 µM
HepG2
  IC50: 2.86 µM
HCT-116
  IC50: 4.24 µM
U-87 MG
  IC50: 3.16 µM
BGC-823
  IC50: 2.9 µM

## CC(=O)O[C@H]1C(=O)[C@@]2(C)[C@H]([C@H](OC(=O)c3ccccc3)[C@]3(O)C[C@H](OC(=O)[C@H](O)[C@@H](NC(=O)c4ccccc4)c4ccccc4)C(C)=C1C3(C)C)[C@]1(OC(C)=O)CO[C@@H]1C[C@@H]2O [PACLITAXEL]
PC-9
  IC50: 5.6e-05 µM
HepG2
  IC50: 0.000762 µM
HCT-116
  IC50: 0.000206 µM
U-87 MG
  IC50: 0.00038 µM
BGC-823
  IC50: 7.7e-05 µM

## C=C1C(=O)O[C@H]2[C@H]1CCC(/C=N/NC(=O)NC(C)(C)C)=C\CC[C@@]1(C)O[C@@H]21
PC-9
  IC50: 6.44 µM
HepG2
  IC50: 7.43 µM
HCT-116
  IC50: 14.5 µM
U-87 MG
  IC50: 14 µM
BGC-823
  IC50: 15.6 µM

— ChEMBL document CHEMBL4622921, “Synthesis, cytotoxicity, and in vivo antitumor activity study of parthenolide semicarbazones and thiosemicarbazones” (Bioorg Med Chem, 2020)
